Among the data in ChEMBL document CHEMBL2057169, “Discovery of novel tricyclic compounds as squalene synthase inhibitors” (Bioorg Med Chem, 2012) are IC50 and inhibition in vivo values, retold here.

One experiment has as its target T1, Squalene synthase (Rattus norvegicus, UniProt Q02769).
T1 sequence (Q02769 whole entry): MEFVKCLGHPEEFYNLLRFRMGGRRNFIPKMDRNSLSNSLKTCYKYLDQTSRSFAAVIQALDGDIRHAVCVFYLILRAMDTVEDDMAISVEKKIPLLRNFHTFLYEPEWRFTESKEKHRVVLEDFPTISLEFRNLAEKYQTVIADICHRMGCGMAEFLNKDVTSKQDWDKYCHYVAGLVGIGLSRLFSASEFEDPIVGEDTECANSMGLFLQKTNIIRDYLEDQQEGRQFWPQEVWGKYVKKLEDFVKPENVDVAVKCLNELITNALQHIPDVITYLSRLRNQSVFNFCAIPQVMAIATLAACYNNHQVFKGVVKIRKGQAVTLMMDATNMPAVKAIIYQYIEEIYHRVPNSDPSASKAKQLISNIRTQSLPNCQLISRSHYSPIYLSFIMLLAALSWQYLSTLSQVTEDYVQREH
The experiment in a line: Inhibition of squalene synthase in rat hepatic cells. It is filed as cell-based.

A further experiment concerns Hepatocyte. The experiment in a line: Inhibition of cholesterol synthesis in rat hepatocytes assessed as formation of cholesterol using [14C]mevalonolactone as substrate after 1 hr by radioactivity assay. In kind it is functional, cell-based. Put shortly: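 Rat hepatocytes isolated by two-step portal-vein perfusion (EGTA buffer, then 0.05% collagenase). Cells were kept if viability was over 80% by trypan blue and seeded at 10^6 cells/well in DMEM with 10% LPDS. Next day they got 5% LPDS medium with inhibitor at 0–3000 nM for 1 h at 37 °C, then [14C]mevalonolactone for 1 h. Lysates were saponified, [14C]cholesterol corrected by [3H]cholesterol recovery and BCA protein, and % inhibition taken versus 0 nM wells. Triplicate wells; three experiments.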

In the next experiment the test system is Rattus norvegicus. Put plainly: Inhibition of cholesterol synthesis in Wistar rat liver assessed as reduction of [14C]-cholesterol level at 3 mg/kg, po administered as single dose measured after 1 hr by liquid scintillation counting. In kind it is functional. The essentials:
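Male Wistar rats, 6 weeks old, n = 4-6, dosed orally at 3 mg/kg in 0.5% methylcellulose, with equimolar NaOH or NaHCO3 added; vehicle-only controls. At 1 h, [14C]mevalonic acid (5 µCi/5 ml/kg) was given ip, and rats were killed 1 h later.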

For experiment [1], the system named is marmosets. Put plainly: Lipid lowering effect in marmosets assessed as reduction in plasma non HDL-cholesterol level at 100 mg/kg, po administered once daily for 7 days. In kind it is functional. The settings on record: Callitrichinae sp., in Callithrix jacchus, 168 h. Put shortly:
(§1)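 Common marmosets, n = 8 per group, matched for body weight and plasma lipids. They were dosed orally at 100 mg/kg in 0.5% methylcellulose (5 ml/kg) once daily for 7 days. Nonfasted blood was drawn before dosing and the morning after the last dose. HDL was precipitated, then its cholesterol assayed enzymatically; non-HDL = total minus HDL cholesterol. Change was expressed relative to pre-values.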

The subject of experiment [2] is marmosets. Put plainly: Lipid lowering effect in marmosets assessed as reduction in plasma total cholesterol level at 100 mg/kg, po administered once daily for 7 days. It is filed as functional. The settings on record: Callitrichinae sp., in Callithrix jacchus, 168 h. Put shortly:
as §1

For experiment [3], the system named is marmosets. The experiment in a line: Lipid lowering effect in marmosets assessed as reduction in plasma HDL-cholesterol level at 100 mg/kg, po administered once daily for 7 days. In kind it is functional. The settings on record: Callitrichinae sp., in Callithrix jacchus, 168 h. Put shortly: as §1
The test system of experiment [4] is marmosets. Put plainly: Lipid lowering effect in marmosets assessed as reduction in plasma triglyceride level at 100 mg/kg, po administered once daily for 7 days. In kind it is functional. The settings on record: Callitrichinae sp., in Callithrix jacchus, 168 h. Put shortly: as §1

Molecules are shown by their SMILES.

The term IC50 denotes the point on the concentration scale where inhibition reaches its midpoint. Broadly, the inhibition in vivo is the drop in the measured response relative to a control, in per cent.

Regarding `O=C(O)CC1OC(c2cccc3ccccc23)c2cc(Cl)ccc2-n2cccc21` (configuration not stated), the half-maximal inhibitory concentration (IC50) at Squalene synthase was over 600 nM.
`O=C(O)CC1OC(c2cccc(Cl)c2Cl)c2cc(Cl)ccc2-n2cccc21` (configuration not stated) returned an IC50 on Squalene synthase of 52 nM.
Compound `O=C(O)CC1OC(c2cccc3c2OCCO3)c2cc(Cl)ccc2-n2cccc21` (configuration not stated) gave an IC50 at Squalene synthase of 440 nM.
As to `COc1cccc([C@@H]2O[C@@H](CC(=O)N3CCC(CC(=O)O)CC3)c3cccn3-c3ccc(Cl)cc32)c1OC`, the IC50 against Squalene synthase is over 600 nM.
Consider `COc1cccc([C@H]2O[C@H](CC(=O)N3CCC(C(=O)O)CC3)c3cccn3-c3ccc(Cl)cc32)c1OC`, for which the IC50 against Squalene synthase came to 3.4 nM; with Hepatocyte it was 170 nM.
With `COc1cccc([C@H]2O[C@H](CC(=O)N3CCC[C@H](C(=O)O)C3)c3cccn3-c3ccc(Cl)cc32)c1OC`, the IC50 at Squalene synthase turned out to be 2.3 nM; in the experiment on Hepatocyte, 60 nM.
Take `COc1cccc([C@H]2O[C@H](CC(=O)N3CCN(CC(=O)O)CC3)c3cccn3-c3ccc(Cl)cc32)c1OC`: the half-inhibitory concentration (IC50) was 4.3 nM against Squalene synthase and 150 nM in the experiment with Hepatocyte.
As to `COc1cccc([C@H]2O[C@H](CC(=O)NCC(=O)O)c3cccn3-c3ccc(Cl)cc32)c1OC`, the half-inhibitory concentration (IC50) against Squalene synthase is 2.3 nM; in the experiment on Hepatocyte it was 94 nM.
For `COc1cccc([C@H]2O[C@H](CC(=O)NCCC(=O)O)c3cccn3-c3ccc(Cl)cc32)c1OC`, the concentration for half-maximal inhibition (IC50) turned out to be 2.9 nM on Squalene synthase and 160 nM in the experiment with Hepatocyte.
Regarding `COc1cccc([C@H]2O[C@H](CC(=O)Nc3cccc(C(=O)O)c3)c3cccn3-c3ccc(Cl)cc32)c1OC`, the IC50 on Squalene synthase was found to be 4 nM; with Hepatocyte, 150 nM.
With `COc1cccc([C@H]2O[C@H](CCC(=O)O)c3cccn3-c3ccc(Cl)cc32)c1OC`, the results for the IC50 at Squalene synthase and in the experiment on Hepatocyte were 3.1 nM and over 1000 nM, respectively.
For `COc1cccc([C@H]2O[C@H](CCC(=O)N3CCC(CC(=O)O)CC3)c3cccn3-c3ccc(Cl)cc32)c1OC`, the IC50 against Squalene synthase was 2.4 nM; in the experiment with Hepatocyte it was 93 nM. Besides, the inhibition in vivo at 3 mg/kg in the experiment on Rattus norvegicus was 35%.
As to `COc1cccc([C@H]2O[C@H](CCC(=O)N3CC(C(=O)O)C3)c3cccn3-c3ccc(Cl)cc32)c1OC`, the IC50 against Squalene synthase stood at 2.2 nM; with Hepatocyte, 23 nM. Besides, the inhibition in vivo at 3 mg/kg in the experiment with Rattus norvegicus was determined as 31%.
In the same order, the values of `COc1cccc([C@H]2O[C@H](CCC(=O)N3CC(CC(=O)O)C3)c3cccn3-c3ccc(Cl)cc32)c1OC` are 7 nM, 36 nM and 41%.
Turning to `COc1cccc([C@H]2O[C@H](CCC(=O)N3CCC(OCC(=O)O)CC3)c3cccn3-c3ccc(Cl)cc32)c1OC`, the IC50 on Squalene synthase is 0.8 nM; with Hepatocyte, 7.2 nM. Further, in the experiment on Rattus norvegicus, the inhibition in vivo at 3 mg/kg was found to be 18%.
Regarding `COc1cccc([C@H]2O[C@H](CCC(=O)N3CCC(OCCC(=O)O)CC3)c3cccn3-c3ccc(Cl)cc32)c1OC`, the IC50 against Squalene synthase was 1.4 nM; in the experiment with Hepatocyte it was 35 nM. For the same compound, the inhibition in vivo at 3 mg/kg with Rattus norvegicus was found to be 23%.
Take `COc1cccc([C@H]2O[C@H](CCC(=O)N3CCC(COCC(=O)O)CC3)c3cccn3-c3ccc(Cl)cc32)c1OC`: the IC50 came out at 0.9 nM on Squalene synthase and 10 nM in the experiment with Hepatocyte. Further, in the experiment with Rattus norvegicus, the inhibition in vivo at 3 mg/kg turned out to be 7%.
The matching figures for `COc1cccc([C@H]2O[C@H](CCC(=O)N3CCOC(C(=O)O)C3)c3cccn3-c3ccc(Cl)cc32)c1OC` (some centres not stated): 1.6 nM, 9.7 nM and 13%.
Consider `COc1cccc([C@H]2O[C@H](CCC(=O)N3CCN(CC(=O)O)C(=O)C3)c3cccn3-c3ccc(Cl)cc32)c1OC`, for which the IC50 was 2.2 nM against Squalene synthase and 11 nM in the experiment on Hepatocyte. Besides, the inhibition in vivo at 3 mg/kg in the experiment on Rattus norvegicus is 1%.
In the same order, the values of `COc1cccc([C@H]2O[C@H](CCn3cc(C(=O)O)nn3)c3cccn3-c3ccc(Cl)cc32)c1OC` are 0.59 nM, 25 nM and 44%.
For `COc1cccc([C@H]2O[C@H](CCn3nncc3CC(=O)O)c3cccn3-c3ccc(Cl)cc32)c1OC`, the IC50 against Squalene synthase came out at 0.81 nM; in the experiment on Hepatocyte, 41 nM. In addition, the inhibition in vivo at 3 mg/kg in the experiment on Rattus norvegicus worked out at 50%.
Regarding `COc1cccc([C@H]2O[C@H](CCn3cc(COCC(=O)O)nn3)c3cccn3-c3ccc(Cl)cc32)c1OC`, the IC50 against Squalene synthase was found to be 0.68 nM; with Hepatocyte, 19 nM. The inhibition in vivo at 3 mg/kg with Rattus norvegicus stood at 18%.
As to `COc1cccc([C@H]2O[C@H](CCn3cc(COC(C)(C)C(=O)O)nn3)c3cccn3-c3ccc(Cl)cc32)c1OC`, the IC50 on Squalene synthase stood at 0.69 nM; in the experiment with Hepatocyte, 7.3 nM. In the experiment with Rattus norvegicus, the inhibition in vivo at 3 mg/kg turned out to be 36%.
For `CCC(CC)(OCc1cn(CC[C@H]2O[C@H](c3cccc(OC)c3OC)c3cc(Cl)ccc3-n3cccc32)nn1)C(=O)O`, the half-maximal inhibitory concentration (IC50) worked out at 1.7 nM against Squalene synthase and 14 nM in the experiment on Hepatocyte. In the experiment on Rattus norvegicus, the inhibition in vivo at 3 mg/kg worked out at 45%.
Take `COc1cccc([C@H]2O[C@H](CCn3nccc3CC(=O)O)c3cccn3-c3ccc(Cl)cc32)c1OC`: the 50% inhibitory concentration (IC50) against Squalene synthase amounted to 1.6 nM; in the experiment with Hepatocyte, 210 nM. Besides, the inhibition in vivo at 3 mg/kg in the experiment with Rattus norvegicus turned out to be 5%.
The matching figures for `COc1cccc([C@H]2O[C@H](CCn3cc(C(=O)O)cn3)c3cccn3-c3ccc(Cl)cc32)c1OC`: 2.1 nM, 54 nM and 56%.
As for `COc1cccc([C@H]2O[C@H](CCn3cc(CC(=O)O)cn3)c3cccn3-c3ccc(Cl)cc32)c1OC`, the half-inhibitory concentration (IC50) amounted to 3.1 nM at Squalene synthase and 62 nM with Hepatocyte. The inhibition in vivo at 3 mg/kg in the experiment with Rattus norvegicus is 34%.
As to `COc1cccc([C@H]2O[C@H](CCn3nnc(C(=O)O)n3)c3cccn3-c3ccc(Cl)cc32)c1OC`, the IC50 on Squalene synthase was found to be 0.89 nM; in the experiment with Hepatocyte it was 18 nM. Besides, the inhibition in vivo at 3 mg/kg in the experiment with Rattus norvegicus stood at 38%.
`COc1cccc([C@H]2O[C@H](CCn3nnnc3CC(=O)O)c3cccn3-c3ccc(Cl)cc32)c1OC`: the half-maximal inhibitory concentration (IC50) on Squalene synthase came out at 1.1 nM; in the experiment with Hepatocyte, 130 nM.
Consider `COc1cccc([C@H]2O[C@H](CCn3nnc(CCC(=O)O)n3)c3cccn3-c3ccc(Cl)cc32)c1OC`, for which the 50% inhibitory concentration (IC50) came to 0.85 nM at Squalene synthase and 70 nM in the experiment on Hepatocyte. In addition, in the experiment with Rattus norvegicus, the inhibition in vivo at 3 mg/kg came out at 64%.
Turning to `COc1cccc([C@H]2O[C@H](CCn3nnc(C(C)(C)C(=O)O)n3)c3cccn3-c3ccc(Cl)cc32)c1OC`, the results for the IC50 on Squalene synthase and in the experiment with Hepatocyte were 1.1 nM and 58 nM, respectively. Moreover, in the experiment on Rattus norvegicus, the inhibition in vivo at 3 mg/kg was determined as 44%.
As for `COc1cccc([C@H]2O[C@H](CCn3nnc(C4(C(=O)O)CC4)n3)c3cccn3-c3ccc(Cl)cc32)c1OC`, the IC50 against Squalene synthase worked out at 1.7 nM; in the experiment on Hepatocyte, 52 nM. In addition, the inhibition in vivo at 3 mg/kg in the experiment on Rattus norvegicus amounted to 53%.
Regarding `COc1cccc([C@H]2O[C@H](CCn3nnc(COC(C)(C)C(=O)O)n3)c3cccn3-c3ccc(Cl)cc32)c1OC`, the IC50 stood at 2.5 nM against Squalene synthase and 10 nM with Hepatocyte. Moreover, the inhibition in vivo at 3 mg/kg in the experiment with Rattus norvegicus turned out to be 51%.
At Squalene synthase, `COC(=O)CC1OC(c2cccc(OC)c2OC)c2cc(Cl)ccc2-n2cccc21` (racemic) yielded an IC50 of 220 nM.
As to `COc1cccc(C2OC(CC(=O)O)c3cccn3-c3ccc(Cl)cc32)c1OC` (racemic), the IC50 on Squalene synthase is 3.3 nM; in the experiment with Hepatocyte, 250 nM.
Regarding `COc1cccc(C2OC(CC(=O)N3CCC(CC(=O)O)CC3)c3cccn3-c3ccc(Cl)cc32)c1OC` (racemic), the IC50 against Squalene synthase amounted to 2.7 nM; in the experiment with Hepatocyte, 63 nM.
The matching figures for `COc1cccc(C2OC(CC(=O)O)c3ccc(Cl)n3-c3ccc(Cl)cc32)c1OC` (racemic): 1.6 nM and 560 nM.
Turning to `COc1cccc(C2OC(CC(=O)O)c3ccc(CN(C)C)n3-c3ccc(Cl)cc32)c1OC` (racemic), the IC50 against Squalene synthase was determined as 540 nM.
For the compound `COc1cccc(C2OC(CC(=O)O)c3ccc(CN4CCOCC4)n3-c3ccc(Cl)cc32)c1OC` (racemic), the figures for the IC50 against Squalene synthase and in the experiment with Hepatocyte were 7.6 nM and 160 nM, respectively.
Take `COc1cccc([C@H]2O[C@H](CC(=O)N3CCC(CC(=O)O)CC3)C(=O)N(CC(C)(C)COC(C)=O)c3ccc(Cl)cc32)c1OC` [LAPAQUISTAT ACETATE]: the inhibition in vivo at 100 mg/kg with marmosets [1] was 29%; in the experiment on marmosets [2], 23%; in the experiment with marmosets [3] it was 14%; in the experiment with marmosets [4], 25%.
